Assay outcomes as filed in PubChem BioAssay.
SENP7 block: SENP7 protease inhibition; Q9BQF6; recombinant SENP7, Z-RLRGG-aminoluciferin luminescence, 40 min; inhibition, % at 5 µM; actives 1.5% (n = 330,000); AID 434973;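 active = inhibition above about 50% at the single test dose, limit read from the data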
SENP8 block-1: inhibitors of human SENP8 protease | inhibition, % at 20 µM | Q96LD8 | actives 0.64% (n = 360,000) | AID 602440 | recombinant SENP8, Nedd8 substrate fluorescence; in the data active = inhibition mostly above about 40%, no sharp cut-off; inactive = mostly below about 27%
HSP90 inh: HSP90 refolding inhibition in rabbit reticulocyte lysate | AID 1789 | inhibition, % at 5.6 µM | actives 0.91% (n = 290,000) | luciferase refolding luminescence, 3 h;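 active = inhibition above the screen-wide mean plus 3 SD, computed separately per campaign, cut at about 16% in these data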;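 also: inhibitors lower the luminescence because luciferase stays unfolded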
SENP1 inh: inhibitors of human SENP1 SUMO protease catalytic domain. inhibition, % at 10 µM. AID 624204. Q9P0U3. recombinant SENP1 catalytic domain, CyPet-SUMO1-YPet FRET cleavage. actives 0.21% (n = 360,000);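 active = inhibition at least 30% at 10 µM, raw YFP signal under a set limit, fluorescence ratio 0.5 to 1.5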
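Test system: hSENP1 catalytic domain, recombinant; Amount: 20 pM final SENP1 enzyme; Medium: Tris pH 8 buffer plus EDTA, NaCl, BME, BSA, NP40, catalase; Schedule: 50 min enzyme reaction, room temperature, light-protected; Technique: FRET fluorescence in CFP and YFP emission channels; Controls: no-enzyme wells low, DMSO-plus-enzyme wells high control.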
SENP6 inh: blocks the human protease SENP6 | inhibition, % at 10 µM | actives 1.8% (n = 330,000) | Q9GZR1 | Recombinant SENP6 catalytic domain, aminoluciferin luminescence | AID 2599;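 active = inhibition above about 50% at the single tested dose, limit read from the data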
Target sequence (Q9GZR1 628-1112 limits assumed): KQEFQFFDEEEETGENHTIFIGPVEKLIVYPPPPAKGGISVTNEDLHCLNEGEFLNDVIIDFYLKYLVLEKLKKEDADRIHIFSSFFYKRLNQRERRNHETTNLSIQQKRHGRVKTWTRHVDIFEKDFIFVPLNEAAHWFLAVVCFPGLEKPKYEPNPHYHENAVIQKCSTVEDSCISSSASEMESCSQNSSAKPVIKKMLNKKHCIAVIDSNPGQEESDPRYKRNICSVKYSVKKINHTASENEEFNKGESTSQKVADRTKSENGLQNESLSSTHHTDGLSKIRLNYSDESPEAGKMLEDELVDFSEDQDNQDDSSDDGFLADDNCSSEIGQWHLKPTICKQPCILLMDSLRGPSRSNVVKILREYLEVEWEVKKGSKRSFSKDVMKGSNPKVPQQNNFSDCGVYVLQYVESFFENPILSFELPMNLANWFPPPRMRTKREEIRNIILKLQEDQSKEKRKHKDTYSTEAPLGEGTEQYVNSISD
SENP8 block-2: blocks the human protease SENP8 | Q96LD8 | purified SENP8, Z-RLRGG-aminoluciferin cleavage, luminescence | inhibition, % at 10 µM | actives 1.2% (n = 330,000) | AID 2540; in the data active = inhibition above about 50%
SENP8 conf: SENP8 (human) inhibition, single concentration confirmation. shares compounds with SENP8 block-1. purified SENP8, Nedd8-AMC/pro-Nedd8 cleavage fluorescence, 30 min. inhibition, % at 25 µM. actives 15% (n = 1,400). AID 624319; in the data active = inhibition mostly above about 39%, no sharp cut-off; inactive = mostly below about 34%
SENP1 inh conf: confirmation of human SENP1 SUMO protease inhibitors; shares compounds with SENP1 inh; recombinant SENP1, CyPet-SUMO1-YPet FRET cleavage; inhibition, % at 10 µM; actives 34% (n = 520); in the data active = inhibition mostly above about 35%, no sharp cut-off; inactive = mostly below about 32%
SENP1 kinetic: confirmation of human SENP1 SUMO protease inhibitors, kinetic | shares compounds with SENP1 inh | recombinant SENP1, CyPet-SUMO1-YPet FRET kinetic cleavage | inhibition, % at 10 µM | actives 26% (n = 520) | AID 651690; in the data active = inhibition mostly above about 32%, no sharp cut-off; inactive = mostly below about 29%
Large screens that a line does not name were inactive (follow-up assays come after a bar, where shown); ! = not confirmed by another sample. The list is not random: actives were taken first. Their share in the collection is about 2.9%.

COc1ccccc1CCNC(=O)CCC(=O)N1CC2C[C@@H](C1)Cn1c2cccc1=O	SENP8 block-1 46 | SENP8 conf inactive
O=C1NC(=O)C(Nc2ccc(Cl)c(Cl)c2)C(=O)N1	SENP8 block-1 65 (no result: SENP7 block, HSP90 inh, SENP6 inh, SENP8 block-2) | SENP8 conf 76
COc1cc(C2c3cc4c(c(O)c3CC3COC(=O)C32)OCO4)cc(OC)c1OC (configuration not stated)	none (no result: SENP7 block, HSP90 inh, SENP6 inh, SENP8 block-2)
Cc1ccc(NC(=O)N2CC2)cc1NC(=O)N1CC1	none (no result: SENP7 block, HSP90 inh, SENP6 inh, SENP8 block-2)
CN1C(=O)C(Cc2ccsc2)C(=O)N(C)C1=O	SENP8 block-1 47 | SENP8 conf inactive
O=C(CCc1ccccc1)N1C[C@H]2C[C@@H](C1)c1cccc(=O)n1C2	SENP8 block-1 61 | SENP8 conf inactive
N#CC12CNCC1CN=N2 (configuration not stated)	none (no result: SENP7 block, SENP6 inh, SENP8 block-2)
CCOC(=O)c1ccccc1NC(=O)c1c(O)[nH]c(=O)[nH]c1=O	none (no result: HSP90 inh)
CCC(COC(=O)NC)NC(=O)Oc1cccc(C)c1 (configuration not stated)	none
OC12Oc3ccccc3C=C1N1CCC2CC1 (configuration not stated)	none
O=C1NC(=O)C(Sc2ccccc2[N+](=O)[O-])C(=O)N1	SENP1 inh 32 | SENP1 inh conf inactive | SENP1 kinetic inactive
COc1cc(C2c3cc(O)c(OC)cc3CC3C(=O)OCC32)ccc1O (configuration not stated)	SENP8 block-1 44 (no result: SENP7 block, HSP90 inh, SENP6 inh, SENP8 block-2) | SENP8 conf inactive
Nc1ccccc1C(=O)OCc1ccc([N+](=O)[O-])cc1	none
CC1=NN=C(c2ccc(N)cc2)c2cc3c(cc2C1)OCO3	SENP1 inh 43 (no result: HSP90 inh) | SENP1 inh conf inactive | SENP1 kinetic inactive
Nc1c2c(nc3sc4c(c13)CCCC4)CCCC2	none
COc1ccc(-n2c(=O)[nH]c3ccccc3c2=O)c(OC)c1	none
CCCN(CCC)C1Cc2cc(OC)c(OC)cc2C1	none (no result: HSP90 inh)
COc1ccc2c(c1)NP(=S)(c1ccccc1)N2C (configuration not stated)	SENP8 block-1 54 (no result: SENP7 block, HSP90 inh, SENP6 inh, SENP8 block-2) | SENP8 conf inactive
Cn1c(O)c(/C=C2/C=CC=N2)c(=O)[nH]c1=O	none
CCNC(=O)NC(=O)C(C)OC(=O)c1c(C)nn(Cc2ccccc2)c1Cl (configuration not stated)	none
CN(C(=O)Oc1ccc(C(=O)c2ccc(Cl)cc2)cc1)c1ccccc1	none
CC12CN3CC(C)(CN(C1)C31CCOCC1)C2=O	SENP8 block-1 41 | SENP8 conf inactive
CCN1C(=O)C(=Cc2ccc(N3CCOCC3)o2)C(=O)N(CC)C1=S	SENP1 inh 49 | SENP1 inh conf inactive | SENP1 kinetic inactive
CN(C)c1ccccc1	none (no result: SENP7 block, HSP90 inh, SENP6 inh, SENP8 block-2)
Cc1nn(Cc2ccccc2)c(C)c1C(=O)OCC(=O)Nc1ccccc1SCC#N	SENP1 inh 48 | SENP1 inh conf inactive | SENP1 kinetic inactive
O=C1C(=O)N(c2ccccc2)P(=O)(N(CCCl)CCCl)N1c1ccccc1	none (no result: SENP7 block, HSP90 inh, SENP6 inh, SENP8 block-2)
CN(C)Cc1c[nH]c2ccccc12	SENP8 block-1 41 (no result: HSP90 inh) | SENP8 conf inactive
O=C(O)c1ccc([N+](=O)[O-])c([N+](=O)[O-])c1	SENP8 block-1 40 (no result: SENP7 block, HSP90 inh, SENP6 inh, SENP8 block-2) | SENP8 conf inactive
CN1CC[C@@]2(C)c3cc(O)ccc3N(C)[C@@H]12	SENP8 block-1 44! (no result: SENP7 block, HSP90 inh, SENP6 inh, SENP8 block-2) | SENP8 conf 62
CN1C(=O)C(=Cc2ccc(N3CCOCC3)o2)C(=O)N(C)C1=S	SENP1 inh 66 | SENP1 inh conf inactive | SENP1 kinetic inactive
CC1CCCCC1NC1CCN(C)CC1 (configuration not stated)	none
COCCCNC(=O)c1c(N)n(Cc2ccco2)c2nc3ccccc3nc12	none
COc1ccc(P2(=O)Nc3ccccc3N2)cc1	SENP1 inh 38 | SENP1 inh conf 94 | SENP1 kinetic 60
